As a reminder, the IC50 is the midpoint of a concentration-inhibition curve. Low readings indicate greater potency in that assay, high ones weaker potency in that assay.

Structures are written as SMILES.

For three compounds, IC50 results are on record in ChEMBL document CHEMBL1158526, “Labeled 3-aryl-4-indolylmaleimide derivatives and their potential as angiogenic PET biomarkers” (Bioorg Med Chem, 2010).

The target of assay [1] is Epidermal growth factor receptor (Homo sapiens, UniProt P00533). The assay can be described thus: Inhibition of EGFR after 80 mins by radiometric protein kinase assay.
Assay [2] concerns the target Receptor tyrosine-protein kinase erbB-2 (Homo sapiens, UniProt P04626). The assay can be described thus: Inhibition of ERBB2 after 80 mins by radiometric protein kinase assay. The procedure, abridged: (§1)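 The substrate was Poly(Glu,Tyr)4:1. 12 concentrations were run in triplicate with 1% final DMSO, at 30 °C for 80 min. Reactions were stopped with 2% H₃PO₄, washed with 0.9% NaCl, and ³³P incorporation was read by scintillation counting.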

Assay [3] concerns the target Insulin-like growth factor 1 receptor (Homo sapiens, UniProt P08069). The assay can be described thus: Inhibition of IGF1R after 80 mins by radiometric protein kinase assay. The gist of the method:
(§2)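 Radiometric [γ-33P]-ATP kinase assay with poly(Glu,Tyr) 4:1 substrate. Reaction run 80 min at 30 °C, stopped with 2% H3PO4 and washed with 0.9% NaCl. 33Pi incorporation counted by microplate scintillation. IC50 from 12 concentrations tested in triplicate, with Z'-factor used as plate control.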

Assay [4] concerns the target Mast/stem cell growth factor receptor Kit (Homo sapiens, UniProt P10721). The assay can be described thus: Inhibition of KIT after 80 mins by radiometric protein kinase assay. The procedure, abridged:
as §1

Assay [5] has as its target Platelet-derived growth factor receptor alpha (Homo sapiens, UniProt P16234). The assay can be described thus: Inhibition of PDGFRalpha after 80 mins by radiometric protein kinase assay. The procedure, abridged:
(§3)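 Radiometric [γ-33P]-ATP kinase assay with poly(Ala,Glu,Lys,Tyr) 6:2:5:1 substrate. Incubated 30 °C for 80 min, then stopped with 2% H3PO4 and washed with 0.9% NaCl. 33Pi incorporation read by scintillation counting. IC50 from 12 concentrations in triplicate; plate quality checked by Z'-factor.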

Assay [6] concerns the target Platelet-derived growth factor receptor beta (Homo sapiens, UniProt P09619). The assay can be described thus: Inhibition of PDGFRbeta after 80 mins by radiometric protein kinase assay.
Another assay has as its target Angiopoietin-1 receptor (Homo sapiens, UniProt Q02763). The assay can be described thus: Inhibition of TIE2 after 80 mins by radiometric protein kinase assay. The gist of the method:
as §3

Assay [7] has as its target Vascular endothelial growth factor receptor 1 (Homo sapiens, UniProt P17948). The assay can be described thus: Inhibition of VEGFR1 after 80 mins by radiometric protein kinase assay. The gist of the method:
as §2

The target in assay [8] is Vascular endothelial growth factor receptor 2 (Homo sapiens, UniProt P35968). The assay can be described thus: Inhibition of VEGFR2 after 80 mins by radiometric protein kinase assay. The gist of the method:
as §2

Assay [9] deals with Vascular endothelial growth factor receptor 3 (Homo sapiens, UniProt P35916). The assay can be described thus: Inhibition of VEGFR3 after 80 mins by radiometric protein kinase assay. The gist of the method: as §2

Sequence of Vascular endothelial growth factor receptor 1 (P17948 whole entry): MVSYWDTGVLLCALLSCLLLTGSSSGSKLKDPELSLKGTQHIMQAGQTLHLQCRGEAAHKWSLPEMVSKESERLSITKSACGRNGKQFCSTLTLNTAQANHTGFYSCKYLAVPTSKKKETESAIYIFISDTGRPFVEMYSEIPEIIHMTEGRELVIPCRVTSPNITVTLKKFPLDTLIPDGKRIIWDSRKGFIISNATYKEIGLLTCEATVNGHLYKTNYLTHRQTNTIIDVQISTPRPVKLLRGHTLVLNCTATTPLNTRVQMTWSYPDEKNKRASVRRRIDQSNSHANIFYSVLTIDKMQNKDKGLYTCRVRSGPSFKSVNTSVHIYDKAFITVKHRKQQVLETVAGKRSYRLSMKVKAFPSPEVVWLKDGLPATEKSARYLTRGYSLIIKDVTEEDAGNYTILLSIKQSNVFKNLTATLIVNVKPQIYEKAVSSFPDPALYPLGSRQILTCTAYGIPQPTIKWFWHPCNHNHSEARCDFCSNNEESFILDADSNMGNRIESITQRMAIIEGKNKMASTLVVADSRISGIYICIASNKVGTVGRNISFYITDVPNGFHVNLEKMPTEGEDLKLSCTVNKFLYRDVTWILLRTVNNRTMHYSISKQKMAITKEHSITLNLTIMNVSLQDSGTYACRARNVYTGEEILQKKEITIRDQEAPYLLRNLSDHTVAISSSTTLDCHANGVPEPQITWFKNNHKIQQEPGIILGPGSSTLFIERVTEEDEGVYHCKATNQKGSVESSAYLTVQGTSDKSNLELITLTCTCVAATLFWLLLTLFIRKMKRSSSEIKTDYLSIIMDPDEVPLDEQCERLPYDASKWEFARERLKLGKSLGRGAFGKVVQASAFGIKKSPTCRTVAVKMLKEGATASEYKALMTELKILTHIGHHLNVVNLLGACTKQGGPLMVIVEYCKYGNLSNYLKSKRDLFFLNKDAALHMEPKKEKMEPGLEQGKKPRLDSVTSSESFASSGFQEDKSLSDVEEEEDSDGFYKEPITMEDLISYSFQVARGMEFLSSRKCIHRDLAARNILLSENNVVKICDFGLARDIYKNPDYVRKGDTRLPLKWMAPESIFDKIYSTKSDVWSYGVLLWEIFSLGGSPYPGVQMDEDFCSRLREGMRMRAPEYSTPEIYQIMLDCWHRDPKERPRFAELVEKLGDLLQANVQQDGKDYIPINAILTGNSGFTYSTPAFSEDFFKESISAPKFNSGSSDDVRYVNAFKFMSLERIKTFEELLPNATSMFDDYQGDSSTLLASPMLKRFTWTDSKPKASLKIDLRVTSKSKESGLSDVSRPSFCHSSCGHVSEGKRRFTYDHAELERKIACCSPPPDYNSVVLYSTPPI
Sequence of Vascular endothelial growth factor receptor 2 (P35968 whole entry): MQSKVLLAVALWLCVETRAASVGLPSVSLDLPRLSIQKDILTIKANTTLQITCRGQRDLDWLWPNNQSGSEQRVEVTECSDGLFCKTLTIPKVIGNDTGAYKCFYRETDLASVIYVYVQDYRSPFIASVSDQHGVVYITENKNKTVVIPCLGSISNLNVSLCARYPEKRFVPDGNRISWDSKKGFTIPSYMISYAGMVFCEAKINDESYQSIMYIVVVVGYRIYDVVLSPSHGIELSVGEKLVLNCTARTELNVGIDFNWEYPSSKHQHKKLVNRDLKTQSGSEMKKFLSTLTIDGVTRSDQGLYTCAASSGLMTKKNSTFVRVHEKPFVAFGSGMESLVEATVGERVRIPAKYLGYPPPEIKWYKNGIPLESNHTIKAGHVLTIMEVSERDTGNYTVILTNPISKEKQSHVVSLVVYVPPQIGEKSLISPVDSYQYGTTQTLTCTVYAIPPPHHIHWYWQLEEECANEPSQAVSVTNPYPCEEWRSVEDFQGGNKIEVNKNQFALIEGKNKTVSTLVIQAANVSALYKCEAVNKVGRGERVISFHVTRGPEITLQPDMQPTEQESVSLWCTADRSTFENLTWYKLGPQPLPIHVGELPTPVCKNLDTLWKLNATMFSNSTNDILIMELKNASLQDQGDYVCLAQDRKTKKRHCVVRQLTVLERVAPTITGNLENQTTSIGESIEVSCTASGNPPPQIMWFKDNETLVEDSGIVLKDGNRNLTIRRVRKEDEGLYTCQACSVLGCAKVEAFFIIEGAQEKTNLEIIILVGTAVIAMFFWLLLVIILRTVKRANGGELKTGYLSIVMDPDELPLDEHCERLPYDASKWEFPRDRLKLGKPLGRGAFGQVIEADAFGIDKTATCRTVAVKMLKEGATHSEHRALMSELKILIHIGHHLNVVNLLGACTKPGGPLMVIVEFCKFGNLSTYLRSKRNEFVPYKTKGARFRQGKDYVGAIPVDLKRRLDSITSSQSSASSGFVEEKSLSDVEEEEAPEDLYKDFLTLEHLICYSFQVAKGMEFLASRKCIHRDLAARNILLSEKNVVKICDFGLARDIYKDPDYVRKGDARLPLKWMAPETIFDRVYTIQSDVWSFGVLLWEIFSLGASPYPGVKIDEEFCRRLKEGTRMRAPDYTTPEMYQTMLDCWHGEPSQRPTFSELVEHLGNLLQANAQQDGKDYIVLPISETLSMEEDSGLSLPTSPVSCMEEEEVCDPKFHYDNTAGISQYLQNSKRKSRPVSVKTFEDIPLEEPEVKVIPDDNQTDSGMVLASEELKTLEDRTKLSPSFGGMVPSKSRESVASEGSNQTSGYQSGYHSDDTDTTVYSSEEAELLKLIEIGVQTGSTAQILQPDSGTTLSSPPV
Sequence of Insulin-like growth factor 1 receptor (P08069 31-736 limits assumed): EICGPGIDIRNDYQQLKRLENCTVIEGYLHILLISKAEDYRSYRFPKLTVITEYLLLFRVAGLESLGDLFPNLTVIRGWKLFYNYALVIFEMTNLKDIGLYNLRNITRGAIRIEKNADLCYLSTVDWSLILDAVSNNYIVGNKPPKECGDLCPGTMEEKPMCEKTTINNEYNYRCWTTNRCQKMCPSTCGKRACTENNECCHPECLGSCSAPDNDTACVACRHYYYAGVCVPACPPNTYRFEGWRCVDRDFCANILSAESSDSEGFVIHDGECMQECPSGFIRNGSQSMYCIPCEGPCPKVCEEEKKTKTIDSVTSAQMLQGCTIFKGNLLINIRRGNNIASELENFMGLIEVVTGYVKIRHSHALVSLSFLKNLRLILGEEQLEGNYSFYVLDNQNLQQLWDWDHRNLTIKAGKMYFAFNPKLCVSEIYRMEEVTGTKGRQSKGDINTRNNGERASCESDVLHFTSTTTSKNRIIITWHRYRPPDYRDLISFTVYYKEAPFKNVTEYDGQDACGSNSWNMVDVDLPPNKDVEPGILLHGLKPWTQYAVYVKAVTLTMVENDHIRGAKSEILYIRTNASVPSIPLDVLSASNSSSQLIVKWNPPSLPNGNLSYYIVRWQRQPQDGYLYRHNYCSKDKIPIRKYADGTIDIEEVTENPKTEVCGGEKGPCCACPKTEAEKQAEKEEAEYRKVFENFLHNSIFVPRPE
Sequence of Insulin-like growth factor 1 receptor (P08069 741-1367 limits assumed): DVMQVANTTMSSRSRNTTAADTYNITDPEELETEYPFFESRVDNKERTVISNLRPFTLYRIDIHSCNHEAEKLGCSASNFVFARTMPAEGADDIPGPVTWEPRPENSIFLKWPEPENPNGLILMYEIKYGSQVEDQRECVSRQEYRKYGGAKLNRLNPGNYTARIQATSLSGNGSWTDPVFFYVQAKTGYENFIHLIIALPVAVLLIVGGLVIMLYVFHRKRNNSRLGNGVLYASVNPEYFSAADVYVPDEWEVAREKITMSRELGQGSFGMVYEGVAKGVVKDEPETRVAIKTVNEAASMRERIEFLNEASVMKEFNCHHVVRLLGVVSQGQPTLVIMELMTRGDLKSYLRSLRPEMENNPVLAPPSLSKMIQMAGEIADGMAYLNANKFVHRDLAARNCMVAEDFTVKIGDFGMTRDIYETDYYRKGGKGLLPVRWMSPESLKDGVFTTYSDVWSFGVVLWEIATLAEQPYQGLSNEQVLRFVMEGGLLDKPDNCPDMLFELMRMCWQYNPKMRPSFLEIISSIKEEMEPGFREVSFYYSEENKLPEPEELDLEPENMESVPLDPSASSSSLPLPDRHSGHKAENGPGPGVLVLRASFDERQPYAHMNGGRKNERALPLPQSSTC
Sequence of Platelet-derived growth factor receptor alpha (P16234 whole entry): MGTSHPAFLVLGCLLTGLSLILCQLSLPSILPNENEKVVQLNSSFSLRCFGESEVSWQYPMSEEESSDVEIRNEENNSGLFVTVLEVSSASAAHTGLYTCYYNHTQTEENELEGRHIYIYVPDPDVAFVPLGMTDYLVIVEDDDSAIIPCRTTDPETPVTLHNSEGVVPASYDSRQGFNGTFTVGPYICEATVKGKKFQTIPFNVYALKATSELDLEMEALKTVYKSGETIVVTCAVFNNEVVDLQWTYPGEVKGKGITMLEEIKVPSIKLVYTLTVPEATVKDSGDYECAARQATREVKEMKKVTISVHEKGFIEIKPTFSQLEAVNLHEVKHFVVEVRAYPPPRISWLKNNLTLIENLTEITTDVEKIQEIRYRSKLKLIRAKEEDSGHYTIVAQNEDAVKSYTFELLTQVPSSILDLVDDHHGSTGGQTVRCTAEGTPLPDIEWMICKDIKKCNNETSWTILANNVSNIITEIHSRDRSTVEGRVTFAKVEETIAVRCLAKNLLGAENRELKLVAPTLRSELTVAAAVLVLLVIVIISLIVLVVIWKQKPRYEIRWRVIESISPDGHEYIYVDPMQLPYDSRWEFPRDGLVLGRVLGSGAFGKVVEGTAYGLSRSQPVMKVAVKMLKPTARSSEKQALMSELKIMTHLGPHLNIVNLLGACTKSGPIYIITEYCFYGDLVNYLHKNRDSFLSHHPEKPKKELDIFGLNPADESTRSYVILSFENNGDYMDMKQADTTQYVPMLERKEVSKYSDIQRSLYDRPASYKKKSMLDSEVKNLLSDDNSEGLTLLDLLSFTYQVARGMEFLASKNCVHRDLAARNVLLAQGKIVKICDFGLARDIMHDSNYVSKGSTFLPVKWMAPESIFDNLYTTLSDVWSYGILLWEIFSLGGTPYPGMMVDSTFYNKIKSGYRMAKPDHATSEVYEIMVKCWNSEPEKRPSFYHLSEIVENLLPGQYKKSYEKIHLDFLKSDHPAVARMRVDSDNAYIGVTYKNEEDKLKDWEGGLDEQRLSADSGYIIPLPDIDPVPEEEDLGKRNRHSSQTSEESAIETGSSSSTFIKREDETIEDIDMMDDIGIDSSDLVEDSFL

In the case of `COc1cc(C2=C(c3c[nH]c4ccc(Br)cc34)C(=O)NC2=O)cc(OC)c1OC`, the IC50 amounted to 5.8 µM in [1]; 13.3 µM in assay [2]; 4.24 µM in assay [3]; 3.22 µM in assay [4]; 1.16 µM in assay [5]; 0.9 µM in assay [6]. Also, the IC50 is 2.37 µM at Angiopoietin-1 receptor, 0.0724 µM in [7], 0.0225 µM in assay [8] and 0.021 µM in assay [9].

With `COc1cc(C2=C(c3c[nH]c4ccc(I)cc34)C(=O)NC2=O)cc(OC)c1OC`, the IC50 in assay [2] worked out at 15.2 µM; in assay [3] it was 3.2 µM; in assay [4], 3.33 µM; in [5], 1.31 µM; in [6], 0.858 µM; against Angiopoietin-1 receptor it was 3.96 µM. Besides, the 50% inhibitory concentration (IC50) in assay [7] came out at 0.0694 µM; in assay [8], 0.0249 µM; in assay [9], 0.0295 µM.

On to `COc1cc(C2=C(c3c[nH]c4ccc(F)cc34)C(=O)NC2=O)cc(OC)c1OC`, for which the IC50 in assay [1] was > 8.48 µM; in [2], > 8.48 µM; in assay [3] it was 8.53 µM; in [4], 3.47 µM; in [5] it was 1.8 µM; in assay [6], 2.67 µM. The IC50 was 1.57 µM at Angiopoietin-1 receptor, 0.15 µM in [7], 0.082 µM in assay [8] and 0.066 µM in [9].
